Test results: ChEMBL document CHEMBL2321765 (J Med Chem, 2013); call rule not given here

What was measured:
CYP3A4 [1] = target: T1, CYP3A4 (Homo sapiens, UniProt P08684); experiment: Inhibition of CYP3A4 in human liver microsomes using testosterone as substrate at 10 uM by LC-MS-MS analysis relative to control; format: ADME, Microsome; conditions: probe testosterone
CYP3A4 [2] = target: T1, CYP3A4; experiment: Time dependent inhibition of CYP3A4 in human liver microsomes using testosterone as substrate at 10 uM preincubated for 30 mins by LC-MS-MS analysis relative to control; format: ADME, Microsome; conditions: probe testosterone, read-out: TDI
How it was run: (§1)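 CYP3A4 metabolism of testosterone was measured after 0 or 30 min preincubation of enzyme with test article at the indicated concentration. Activity lost via preincubation, relative to the zero-minute control with the same inhibitor, was the end point. 6β-OH testosterone was detected by LC-MS/MS with cortisone as internal standard.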

Cytochrome P450 3A4 = Cytochrome P450 3A4 (Homo sapiens, UniProt P08684); experiment: Time dependent inhibition of CYP3A4 in human liver microsomes using testosterone as substrate by LC-MS-MS analysis relative to control; format: ADME, Microsome; how it was run: as §1
Chain of Cytochrome P450 3A4 (P08684 whole entry): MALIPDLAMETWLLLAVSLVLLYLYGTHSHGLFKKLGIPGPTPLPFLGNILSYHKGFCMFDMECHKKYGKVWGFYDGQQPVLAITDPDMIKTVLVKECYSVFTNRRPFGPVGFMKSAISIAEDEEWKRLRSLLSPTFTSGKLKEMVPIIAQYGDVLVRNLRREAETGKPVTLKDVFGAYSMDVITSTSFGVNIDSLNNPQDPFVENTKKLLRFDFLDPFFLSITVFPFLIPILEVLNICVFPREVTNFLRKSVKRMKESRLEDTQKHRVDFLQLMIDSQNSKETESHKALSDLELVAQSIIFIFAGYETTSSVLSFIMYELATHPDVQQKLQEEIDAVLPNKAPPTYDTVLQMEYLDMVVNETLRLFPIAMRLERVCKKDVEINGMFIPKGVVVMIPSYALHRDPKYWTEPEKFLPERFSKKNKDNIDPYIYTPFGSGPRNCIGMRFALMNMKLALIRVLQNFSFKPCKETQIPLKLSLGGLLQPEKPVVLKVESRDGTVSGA

[3] = Half life in rat; format: ADME, organism-based; conditions: in vivo
[4] = Oral bioavailability in dog; format: ADME, organism-based, Canis lupus familiaris; conditions: in vivo
[5] = target: Voltage-gated inwardly rectifying potassium channel KCNH2 (Homo sapiens, UniProt Q12809); experiment: Inhibition of human ERG
Chain of Voltage-gated inwardly rectifying potassium channel KCNH2 (Q12809 whole entry): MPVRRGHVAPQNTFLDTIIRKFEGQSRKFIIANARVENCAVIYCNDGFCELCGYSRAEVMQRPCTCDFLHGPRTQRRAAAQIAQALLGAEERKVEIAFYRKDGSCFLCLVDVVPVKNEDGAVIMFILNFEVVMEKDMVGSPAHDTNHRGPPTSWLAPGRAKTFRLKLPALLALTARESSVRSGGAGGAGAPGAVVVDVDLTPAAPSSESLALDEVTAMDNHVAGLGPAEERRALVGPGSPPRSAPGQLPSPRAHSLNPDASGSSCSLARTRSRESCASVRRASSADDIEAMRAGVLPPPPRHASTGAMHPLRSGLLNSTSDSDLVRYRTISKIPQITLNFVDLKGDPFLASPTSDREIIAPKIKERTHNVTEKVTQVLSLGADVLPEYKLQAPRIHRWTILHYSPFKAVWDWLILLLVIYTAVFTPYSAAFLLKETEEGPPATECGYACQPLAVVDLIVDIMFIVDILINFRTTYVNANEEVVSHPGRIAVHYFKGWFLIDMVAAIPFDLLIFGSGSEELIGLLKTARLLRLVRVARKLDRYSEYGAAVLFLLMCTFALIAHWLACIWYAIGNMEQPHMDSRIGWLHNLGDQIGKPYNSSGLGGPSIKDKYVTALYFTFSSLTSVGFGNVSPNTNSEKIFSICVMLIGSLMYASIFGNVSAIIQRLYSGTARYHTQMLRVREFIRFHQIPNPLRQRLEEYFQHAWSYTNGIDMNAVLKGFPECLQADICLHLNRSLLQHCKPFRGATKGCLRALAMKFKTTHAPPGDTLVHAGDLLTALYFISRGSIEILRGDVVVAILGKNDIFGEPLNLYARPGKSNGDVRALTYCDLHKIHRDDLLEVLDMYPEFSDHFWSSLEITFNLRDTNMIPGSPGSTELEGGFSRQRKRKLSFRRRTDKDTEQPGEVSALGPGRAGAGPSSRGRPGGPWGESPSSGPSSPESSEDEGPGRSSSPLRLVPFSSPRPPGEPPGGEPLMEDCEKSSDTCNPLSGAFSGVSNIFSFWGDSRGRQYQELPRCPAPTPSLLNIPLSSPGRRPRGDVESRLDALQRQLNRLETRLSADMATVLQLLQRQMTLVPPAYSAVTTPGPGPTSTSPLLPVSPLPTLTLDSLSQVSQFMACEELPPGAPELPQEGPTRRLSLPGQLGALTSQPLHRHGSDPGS

[6] = Volume of distribution at steady state in dog; format: ADME, organism-based, Canis lupus familiaris; conditions: in vivo, read-out: Vdss
[7] = Half life in dog; format: ADME, organism-based, Canis lupus familiaris; conditions: in vivo
[8] = Volume of distribution at steady state in rat; format: ADME, organism-based; conditions: in vivo, read-out: Vdss
[9] = Oral bioavailability in rat; format: ADME, organism-based; conditions: in vivo
[10] = Plasma clearance in dog; format: ADME, organism-based, Canis lupus familiaris
[11] = Plasma clearance in rat; format: ADME, organism-based

T1 sequence (P08684 whole entry): as the sequence (P08684 whole entry) above

SMILES	inhibition at 10 µM (CYP3A4 [1]) [%]	inhibition at 30 min, 10 µM (CYP3A4 [2]) [%]	also measured
Cn1cc(-c2cnc3ccc4ccc(CC(=O)NCc5ccccn5)cc4c(=O)c3c2)cn1			TDI (Cytochrome P450 3A4): < 10%
Cn1cc(-c2cnc3ccc4ccc(CS(=O)(=O)NCC5COCCO5)cc4c(=O)c3c2)cn1 (centres undefined)	0	35	
Cn1cc(-c2cnc3ccc4ccc(CS(=O)(=O)NCc5cccnc5)cc4c(=O)c3c2)cn1	30	0	
Cn1cc(-c2cnc3ccc4ccc(CS(=O)(=O)NCCc5ccccn5)cc4c(=O)c3c2)cn1	14	9	
Cn1cc(-c2cnc3ccc4ccc(CS(=O)(=O)NCc5ccc(F)cc5F)cc4c(=O)c3c2)cn1	42	17	

Now from value to compound, other results behind:

inhibition at 10 µM (CYP3A4 [1]) [%]	inhibition at 30 min, 10 µM (CYP3A4 [2]) [%]	SMILES	also measured
0	6	CN(C)S(=O)(=O)Cc1ccc2ccc3ncc(-c4cnn(C)c4)cc3c(=O)c2c1	
0	35	CNS(=O)(=O)Cc1ccc2ccc3ncc(-c4cnn(C)c4)cc3c(=O)c2c1	
67	13	Cn1cc(-c2cnc3ccc4ccc(CS(=O)(=O)NCc5cnsc5)cc4c(=O)c3c2)cn1	
	30	CN(C)S(=O)(=O)Nc1ccc2ccc3ncc(-c4cnn(C)c4)cc3c(=O)c2c1	half-life [3]: 42 min; bioavailability [4]: 16%; inhibition (INH) [5]: Not Active; Vd [6]: 3.5 L/kg; half-life [7]: 48 min; Vd [8]: 2.5 L/kg; bioavailability [9]: 24%; clearance [10]: 57 mL/min/kg; clearance [11]: 40 mL/min/kg
21	15	CCCNS(=O)(=O)Cc1ccc2ccc3ncc(-c4cnn(C)c4)cc3c(=O)c2c1	
27	20	Cn1cc(-c2cnc3ccc4ccc(CS(=O)(=O)N[C@@H]5CCCC[C@@H]5N)cc4c(=O)c3c2)cn1	
